Assays:
Influenza A virus [1] = experiment: Ratio of IC50 for influenza A (A/Singapore/57/2009 (H1N1)) virus harboring neuraminidase H275Y mutant to IC50 for influenza A (A/Washington/29/2009 (H1N1)) virus expressing wild type enzyme by NA-star substrate based chemiluminescent assay; assay type: functional
How it was run: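 Chemiluminescent NA inhibition in MES 26 mM/CaCl2 4 mM buffer, pH 6.0. […] Luminescence read for 0.1 s. IC50 from the fit y = Vmax·{1 − [x/(K + x)]}, mean of ≥3 experiments. Ratio is the H275Y variant IC50 over the pandemic wild-type reference IC50.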

Influenza A virus [2] = experiment: Ratio of IC50 for influenza A (A/North Carolina/02/2009 (H1N1)) virus harboring neuraminidase H275Y mutant to IC50 for influenza A (A/Washington/10/2008 (H1N1)) virus expressing wild type enzyme by MUNANA substrate based fluorometric assay; assay type: functional
Influenza A virus [3] = experiment: Antiviral activity against influenza A (A/Hong Kong/2369/2009 (H1N1)) virus harboring neuraminidase H275Y mutant after 30 mins by NA-star substrate based chemiluminescent assay; assay type: functional, organism-based
How it was run: (§1)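 Titrated virus in NA-Star buffer (26 mM MES, 4 mM CaCl2, pH 6.0) was preincubated with ten half-log inhibitor dilutions (0.03–1,000 nM final) for 30 min at 37°C, then with substrate for 30 min at room temperature. Accelerator solution was added and luminescence read for 0.1 s. IC50 came from a Vmax·[1−x/(K+x)] fit, mean of ≥3 experiments.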

Influenza A virus [4] = experiment: Ratio of IC50 for influenza A (A/Montana/02/2009 (H1N1)) virus harboring neuraminidase H275Y mutant to IC50 for influenza A (A/Washington/29/2009 (H1N1)) virus expressing wild type enzyme by MUNANA substrate based fluorometric assay; assay type: functional
Influenza A virus [5] = experiment: Ratio of IC50 for influenza A (A/Hong Kong/2369/2009 (H1N1)) virus harboring neuraminidase H275Y mutant to IC50 for influenza A (A/Washington/29/2009 (H1N1)) virus expressing wild type enzyme by MUNANA substrate based fluorometric assay; assay type: functional
Influenza A virus [6] = experiment: Antiviral activity against influenza A (A/Washington/29/2009 (H1N1)) virus harboring neuraminidase H275Y mutant after 30 mins by MUNANA substrate based fluorometric assay; assay type: functional, organism-based
How it was run: (§2)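 Fluorometric NA inhibition with MUNANA (100 μM final). Titrated virus in NA-Star buffer (26 mM MES, 4 mM CaCl2, pH 6.0) was preincubated with ten half-log inhibitor dilutions (0.03–1,000 nM final) for 30 min at 37°C, then with substrate for 30 min at 37°C. The reaction was stopped with 0.1 M glycine in 25% ethanol, pH 10.7, and 4-methylumbelliferone was read at ex 365/em 450 nm. IC50 came from a Vmax·[1−x/(K+x)] fit, mean of ≥3 experiments.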

Influenza A virus [7] = experiment: Ratio of IC50 for influenza A (A/Osaka/180/2009 (H1N1)) virus harboring neuraminidase H275Y mutant to IC50 for influenza A (A/Washington/29/2009 (H1N1)) virus expressing wild type enzyme by NA-star substrate based chemiluminescent assay; assay type: functional
Influenza A virus [8] = experiment: Antiviral activity against influenza A (A/North Carolina/01/2009 (H1N1)) virus harboring neuraminidase H275Y mutant after 30 mins by MUNANA substrate based fluorometric assay; assay type: functional, organism-based; how it was run: as §2
Influenza A virus [9] = experiment: Ratio of IC50 for influenza A (A/New York/18/2009 (H1N1)) virus harboring neuraminidase H275Y mutant to IC50 for influenza A (A/Washington/10/2008 (H1N1)) virus expressing wild type enzyme by NA-star substrate based chemiluminescent assay; assay type: functional
Influenza A virus [10] = experiment: Ratio of IC50 for influenza A (A/Osaka/180/2009 (H1N1)) virus harboring neuraminidase H275Y mutant to IC50 for influenza A (A/Washington/29/2009 (H1N1)) virus expressing wild type enzyme by fetuin substrate based colorimetric assay; assay type: functional
How it was run: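 Colorimetric NA inhibition using a virus dilution that gave 0.4–0.8 OD549. Virus preincubated 1 h at 37°C with half-log inhibitor dilutions (0.03–1,000 nM final) in MES/CaCl2 pH 6.0 buffer. Fetuin (5.5 mg/ml final) then added for 18 h at 37°C. Released sialic acid detected by periodate oxidation and thiobarbituric acid, butanol extraction, read at 549 nm. IC50 curve-fitted, ≥2 experiments. Ratio is variant IC50 over wild-type reference IC50.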

Influenza A virus [11] = experiment: Antiviral activity against influenza A (A/North Carolina/01/2009 (H1N1)) virus harboring neuraminidase H275Y mutant after 30 mins by NA-star substrate based chemiluminescent assay; assay type: functional, organism-based; how it was run: as §1
Influenza A virus [12] = experiment: Antiviral activity against influenza A (A/Montana/02/2009 (H1N1)) virus harboring neuraminidase H275Y mutant after 16 to 18 hrs by fetuin substrate based colorimetric assay; assay type: functional, organism-based
How it was run: (§3)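 Colorimetric NA inhibition with fetuin substrate. Virus was diluted in NA-Star buffer (26 mM MES, 4 mM CaCl2, pH 6.0) to give OD549 of 0.4–0.8 after 18 h. It was preincubated with ten half-log inhibitor dilutions (0.03–1,000 nM final) for 1 h at 37°C, then with fetuin (5.5 mg/ml final) for 16–18 h at 37°C. Released sialic acid was read at 549 nm after periodate/TBA reaction and butanol extraction. IC50 came from a Vmax·[1−x/(K+x)] fit, mean of ≥2 experiments.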

Influenza A virus [13] = experiment: Antiviral activity against influenza A (A/Montana/02/2009 (H1N1)) virus harboring neuraminidase H275Y mutant after 30 mins by MUNANA substrate based fluorometric assay; assay type: functional, organism-based; how it was run: as §2
Influenza A virus [14] = experiment: Ratio of IC50 for influenza A (A/Singapore/57/2009 (H1N1)) virus harboring neuraminidase H275Y mutant to IC50 for influenza A (A/Washington/29/2009 (H1N1)) virus expressing wild type enzyme by MUNANA substrate based fluorometric assay; assay type: functional
How it was run: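 Fluorometric NA inhibition in MES/CaCl2 buffer, pH 6.0. Virus preincubated 30 min at 37°C with ten half-log inhibitor dilutions (0.03–1,000 nM final), then MUNANA (100 μM final) added for 30 min at 37°C. Stopped with 0.1 M glycine in 25% ethanol, pH 10.7. Read at ex 365/em 450 nm. IC50 curve-fitted, mean of ≥3 experiments. Ratio is variant IC50 over wild-type reference IC50.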

Influenza A virus [15] = experiment: Antiviral activity against influenza A (A/Washington/29/2009 (H1N1)) virus harboring neuraminidase H275Y mutant after 16 to 18 hrs by fetuin substrate based colorimetric assay; assay type: functional, organism-based; how it was run: as §3
Influenza A virus [16] = experiment: Antiviral activity against influenza A (A/Singapore/57/2009 (H1N1)) virus harboring neuraminidase H275Y mutant after 30 mins by MUNANA substrate based fluorometric assay; assay type: functional, organism-based; how it was run: as §2
Influenza A virus [17] = experiment: Ratio of IC50 for influenza A (A/North Carolina/01/2009 (H1N1)) virus harboring neuraminidase H275Y mutant to IC50 for influenza A (A/Washington/29/2009 (H1N1)) virus expressing wild type enzyme by NA-star substrate based chemiluminescent assay; assay type: functional
Influenza A virus [18] = experiment: Antiviral activity against influenza A (A/Hong Kong/2369/2009 (H1N1)) virus harboring neuraminidase H275Y mutant after 16 to 18 hrs by fetuin substrate based colorimetric assay; assay type: functional, organism-based; how it was run: as §3

**Q.** With `C/C=C\[C@@H]1C[C@H](C(=O)O)N[C@H]1[C@@H](NC(C)=O)[C@](C)(CCC)OC` as the molecule, how does the “Ratio IC50” value (Influenza A virus [1]) read?
**A.** 3

**Q.** And the “Ratio IC50” value (Influenza A virus [2])?
**A.** 1

**Q.** What about the IC50 (Influenza A virus [3]) of the same molecule?
**A.** 1.09 nM

**Q.** What about the “Ratio IC50” value (Influenza A virus [4]) of the same molecule?
**A.** 5

**Q.** And the “Ratio IC50” value (Influenza A virus [5])?
**A.** 3

**Q.** And the IC50 (Influenza A virus [6])?
**A.** 1.76 nM

**Q.** What about the “Ratio IC50” value (Influenza A virus [7]) of the same molecule?
**A.** 3

**Q.** What about the IC50 (Influenza A virus [8]) of the same molecule?
**A.** 1.93 nM

**Q.** What about the “Ratio IC50” value (Influenza A virus [9]) of the same molecule?
**A.** 1

**Q.** And the “Ratio IC50” value (Influenza A virus [10])?
**A.** 3

**Q.** What about the IC50 (Influenza A virus [11]) of the same molecule?
**A.** 0.84 nM

**Q.** And the IC50 (Influenza A virus [12])?
**A.** 1.89 nM

**Q.** And the IC50 (Influenza A virus [13])?
**A.** 2.6 nM

**Q.** And the “Ratio IC50” value (Influenza A virus [14])?
**A.** 3

**Q.** And the IC50 (Influenza A virus [15])?
**A.** 2.07 nM

**Q.** What about the IC50 (Influenza A virus [16]) of the same molecule?
**A.** 1.39 nM

**Q.** What about the “Ratio IC50” value (Influenza A virus [17]) of the same molecule?
**A.** 5

**Q.** And the IC50 (Influenza A virus [18])?
**A.** 3.56 nM

**Q.** How did the “Ratio IC50” value (Influenza A virus [1]) turn out when `CCC(CC)[C@H](NC(C)=O)[C@@H]1[C@H](O)[C@@H](C(=O)O)C[C@H]1NC(=N)N` [PERAMIVIR ANHYDROUS] was run?
**A.** 84

**Q.** And the “Ratio IC50” value (Influenza A virus [2])?
**A.** 1

**Q.** What about the IC50 (Influenza A virus [3]) of the same molecule?
**A.** 9.24 nM

**Q.** What about the “Ratio IC50” value (Influenza A virus [4]) of the same molecule?
**A.** 1095

**Q.** What about the “Ratio IC50” value (Influenza A virus [5]) of the same molecule?
**A.** 641

**Q.** What about the IC50 (Influenza A virus [6]) of the same molecule?
**A.** 150 nM

**Q.** What about the “Ratio IC50” value (Influenza A virus [7]) of the same molecule?
**A.** 93

**Q.** And the IC50 (Influenza A virus [8])?
**A.** 150 nM

**Q.** And the “Ratio IC50” value (Influenza A virus [9])?
**A.** 1

**Q.** What about the “Ratio IC50” value (Influenza A virus [10]) of the same molecule?
**A.** 398

**Q.** And the IC50 (Influenza A virus [11])?
**A.** 13.8 nM

**Q.** What about the IC50 (Influenza A virus [12]) of the same molecule?
**A.** 83.4 nM

**Q.** What about the IC50 (Influenza A virus [13]) of the same molecule?
**A.** 197 nM

**Q.** What about the “Ratio IC50” value (Influenza A virus [14]) of the same molecule?
**A.** 609

**Q.** And the IC50 (Influenza A virus [15])?
**A.** 163 nM

**Q.** And the IC50 (Influenza A virus [16])?
**A.** 122 nM

**Q.** What about the “Ratio IC50” value (Influenza A virus [17]) of the same molecule?
**A.** 125

**Q.** And the IC50 (Influenza A virus [18])?
**A.** 162 nM

From ChEMBL document CHEMBL1649328, “Assessment of pandemic and seasonal influenza A (H1N1) virus susceptibility to neuraminidase inhibitors in three enzyme activity inhibition assays” (Antimicrob Agents Chemother, 2010)
